# Measurements: ChEMBL document CHEMBL1125797, “Synthesis, characterization and myocardial uptake of cationic bis(arene)technetium(I) complexes” (J Med Chem, 1991)
# Tests used:
# Homo sapiens = species on record: Homo sapiens; assay: The compound was tested for the plasma binding in human; assay type: functional
# Method in brief: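 Fresh heparinized human plasma (1.0 mL, obtained daily) was spiked with 0.02 mL test solution and incubated about 15 min. Duplicate samples went through saline-equilibrated Sephadex G-25 desalting columns by centrifugation. Eluate and gel were γ-counted for 1 min or to 1% σ error. % bound = net cpm eluate / net cpm (eluate + gel) × 100.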
# Rattus norvegicus = species on record: Rattus norvegicus; assay: The compound was tested for the plasma binding in rat; assay type: functional
# Method in brief: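 Plasma protein binding was measured in rat plasma samples collected during the rat biodistribution studies, after tail vein injection of the 99mTc complex in saline (~25 μCi/kg).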
substance,measurement,setting,value
Bis(m-xylene)technetium,PPB,Homo sapiens,11%
same,PPB,Rattus norvegicus,12%
